Screening results deposited in PubChem by several laboratories.
An excerpt weighted towards active compounds, which were near 4% of everything screened.
H9c2 protect: protects H9c2 cardiomyocytes from peroxide injury; H2O2 injury protection, ATPLite, 2 h; protection from H2O2 cell death, % at 20 µM; 360,000 tested, 0.63% active; AID 588492;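 active means compounds giving at least 50% protection of heart cells from peroxide-induced death in the single-dose screen, raw or plate-pattern-corrected value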;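 further: 0% = DMSO wells with peroxide and 100% = DMSO wells without peroxide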
NR3A LBD binder: modulators (binders) of human NR3A ligand-binding domain | AID 1259313 | Tm shift relative to glycine control, % at 25 µM | 340,000 tested, 2.5% active | NR3A LBD differential scanning fluorimetry, Tm shift; 0% = protein alone, 100% = glycine-bound protein;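 active means melting temperature shift of at least 10% of the positive control shift, at one fixed dose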
SENP1 FRET inh: blocks the human SENP1 SUMO protease catalytic domain | inhibition, % at 10 µM | AID 624204 | 360,000 tested, 0.21% active | recombinant SENP1 catalytic domain, CyPet-SUMO1-YPet FRET cleavage | Q9P0U3;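 active means inhibition at least 30% at 10 µM, raw YFP signal under a set limit, fluorescence ratio 0.5 to 1.5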;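 further: 0% = enzyme with DMSO and 100% = no enzyme wells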
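Assay system: hSENP1 catalytic domain, recombinant. Amount: SENP1 enzyme, 20 pM final. Schedule: 50 min reaction, RT, dark. Technique: FRET, CFP and YFP emission. Control set: no-enzyme wells low, DMSO-plus-enzyme wells high control.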
iPSC survival up: enhancers of human iPSC single-cell survival | hiPSC single-cell survival, ATPlite luminescence; 100% = ROCK inhibitor wells, 0% = DMSO | survival enhancement, % at 20 µM | 360,000 tested, 0.044% active; in the data active means survival enhancement above about 18%;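 further: cells exposed to compounds for 16 hours before the ATP read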
FAS-TE inh: inhibitors of human fatty acid synthase thioesterase domain; inhibition, % at 15 µM; 360,000 tested, 0.67% active; recombinant FAS-TE, OMFH fluorogenic substrate, fluorescence endpoint;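 active means compounds whose normalised, plate-corrected inhibition of enzyme fluorescence in the single-dose primary screen is 50% or more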;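 further: 0% = DMSO with enzyme and 100% = substrate without enzyme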
Arr AP2 block: blocks beta-arrestin peptide binding to AP2 adaptin. inhibition, % at 10 µM. FITC-arrestin peptide / GST-AP2 beads, flow cytometry; AP2 beta2 appendage carries R879A mutation. AID 504490. 340,000 tested, 0.31% active;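 active means inhibition above a set limit, near 3 SD of compounds lacking own fluorescence, cut at about 54% in these data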;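 further: plate controls were DMSO wells for no effect and 5 µM unlabelled arrestin peptide for full effect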
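test system = AP2 appendage R879A on GSH beads | buffer or medium = PBS plus Tween 20 (0.05%) and BSA (0.1%) | incubation = 12 min plus 1 h, RT | detection = bead flow cytometry, FITC channel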
The depositor's hits bear a star; nt = no result shown.

SMILES	H9c2 protect	NR3A LBD binder	SENP1 FRET inh	iPSC survival up	FAS-TE inh	Arr AP2 block
CCc1cc(C(=O)Nc2nc(-c3ccccn3)cs2)sc1C	72*	0	11	0	0	-19
CC12CCC(/C(=C/NNc3ccc([N+](=O)[O-])cc3[N+](=O)[O-])C1=O)C2(C)C (configuration not stated)	-1	nt	4	1	24	nt
OC[C@@H]1CN(Cc2cccs2)C[C@H](n2cnc3c(NCc4ccncc4)ncnc32)O1	7	nt	-4	1	-8	nt
COc1cccc(Nc2nc3ccccc3nc2NS(=O)(=O)c2cccs2)c1	-18	21*	-4	-2	3	5
COc1cc(C(=O)Nc2ccc(O)cc2)ccc1OC(C)=O	-2	32*	1	-2	-5	0
O=C(CN(Cc1ccccc1)S(=O)(=O)c1ccccc1)N/N=C/c1ccc2c(c1)OCO2	0	-11	0	0	24	1
CC(C)C(=O)N1CCN(c2ccccc2NC(=O)c2cccc(Cl)c2)CC1	6	0	3	-1	10	-2
CCOC(=O)c1sc(-c2ccc(Br)cc2)cc1N	-11	16*	-6	-2	27	1
CCc1ccc(OCC(=O)N/N=C/c2cc([N+](=O)[O-])ccc2N2CCCCCC2)cc1	-8	-10	-33	-1	30	1
COc1ccc(C2CCCCCN2C(=O)C2CCN(S(=O)(=O)c3cccc(C(C)=O)c3)CC2)cc1 (configuration not stated)	83*	0	-1	0	22	24
COC(=O)/C=C1\OCc2cccc(C)c21	nt	nt	1	nt	nt	nt
COc1ccc(NC(=O)c2cc(-c3ccccc3)oc2C)cc1	-8	18*	5	-1	12	28
Cc1cc(C(N)=O)c2cc(Br)ccc2n1	0	13*	1	0	-9	1
CC(C)C(=O)Nc1cccc(NC(=S)NC(=O)c2ccc(Cl)cc2)c1	-12	-9	2	-2	12	0
O=C1/C(=C/c2ccc(O)c(O)c2)Oc2cc(O)ccc21	12	15*	-20	-2	-2	20
COc1ccc(-c2nc3c(C)cc(Br)cn3c2Cc2ccc(C)cc2)cc1OC	2	nt	5	1	13	nt
CC1ON=C(c2cccc3ccccc23)N(C)C1=O (configuration not stated)	0	nt	0	-1	-2	nt
CCC1(c2ccccc2)CN(C)C1=O (configuration not stated)	5	nt	2	2	-7	nt
CCc1ccc(-c2csc3[n+]2CCN3C(C)=O)cc1	-2	nt	1	2	-152	8
CC(=O)Nc1ccc(C(=O)N2CCCC(c3cc(C(=O)Nc4ccccc4Cl)no3)C2)cc1 (configuration not stated)	-5	nt	2	-2	-8	nt
CCc1ccc([C@H]2[C@@H]3C(=O)C[C@@H]4C(=O)N(c5ccccc5)C(=O)[C@@H]4[C@@H]3CN2S(=O)(=O)c2ccc(C)cc2)cc1	-1	nt	0	-1	33	nt
CCC(C)CN1C(=O)CN(S(C)(=O)=O)CC1(C)C(=O)Nc1c(C)cccc1C (configuration not stated)	nt	nt	-4	nt	nt	nt
Cc1ccc(S(=O)(=O)NC(=O)C2(C)CCN2C(=O)c2ccccc2)nc1 (configuration not stated)	10	nt	-2	4	-5	nt
CCCCC[C@H](C)N1C[C@@H](COCc2ccccc2)Oc2cc(N3CCC[C@@H]3COC)ccc2S1(=O)=O	nt	nt	0	-1	20	nt
O=[N+]([O-])c1ccc(Sc2cccc[n+]2[O-])c2nonc12	-18	-6	41*	0	-49	50
SMILES	H9c2 protect	NR3A LBD binder	SENP1 FRET inh	iPSC survival up	FAS-TE inh	Arr AP2 block
CCC(C)n1c(SCc2ccccc2)nc2ccsc2c1=O (configuration not stated)	0	11*	1	2	20	30
Oc1cccc(Nc2nc(-c3ccccc3)nc3ccccc23)c1	0	28*	0	0	20	-11
CN(C(=O)CSc1nncc2ccccc12)c1ccccc1	9	-1	2	0	-9	nt
COc1ccccc1C#CC1=CC(=O)CC(C)(C)C1	1	nt	0	-1	2	nt
Cc1sc2nc(SCC(=O)N(C)C)[nH]c(=O)c2c1C	73*	2	-7	2	-4	-1
Cc1cccc(Nc2nc(-c3ccc(O)cc3O)cs2)n1	-3	40*	-4	0	24	2
Cc1cccc(N2CCN(C3C(=O)Nc4ccccc4-n4nnnc43)CC2)c1C (configuration not stated)	nt	nt	-4	nt	nt	nt
Cc1cc(O)c(-c2cc(C(=O)Nc3ccc(S(=O)(=O)N4CCOCC4)cc3)[nH]n2)cc1C	-16	32*	0	-5	4	36
CC12CCC(C(=O)NCc3ccc(Cl)cc3)(OC1=O)C2(C)C (configuration not stated)	3	11*	1	-1	-1	0
COc1ccc(-c2ccc3c(c2)S(=O)(=O)c2cccc(C(=O)N4CCN(C5CCCCC5)CC4)c2C3=O)cc1OC	35	-6	-29	2	-18	-3
CCc1nc2ccc(C(=O)N3CCN(S(=O)(=O)CC)CC3)cn2c1N(CC)Cc1cccc(Br)c1	10	nt	-3	-1	0	nt
CC(C)COC(=O)N1CCCCC1c1cc(C(=O)NC(C)C)no1 (configuration not stated)	9	nt	5	-2	1	nt
C=CCOC1COC2C(OCC=C)COC12 (configuration not stated)	8	0	1	2	-4	35
COc1cc(/C=C/C(=O)/C=C(O)/C=C/c2ccc(O)c(OC)c2)ccc1O	46	27*	-28	-3	-1	26
Cc1cc(/C=C2\SC(=S)NC2=O)c(C)n1-c1ccccc1	-15	0	-43	-1	27	27
CC(=O)Nc1ccc(NC(=O)c2ccc(NS(=O)(=O)c3cc(C(C)(C)C)ccc3C)cc2)cc1	-2	17*	3	-1	-5	10
CCc1ccc(NC(=O)Cc2ccc(NC3=NC4CS(=O)(=O)CC4S3)cc2)cc1 (configuration not stated)	3	10*	-1	-2	-6	0
CC(C(=O)NC1CCCC1)n1c(C2CCCC2)nc2ccccc21 (configuration not stated)	nt	nt	3	nt	nt	nt
